Results from ChEMBL document CHEMBL4390654, “Microwave-assisted solid-phase synthesis of antisense acpP peptide nucleic acid-peptide conjugates active against colistin- and tigecycline-resistant E. coli and K. pneumoniae” (Eur J Med Chem, 2019).
Square brackets hold non-standard residues; d marks the D form. Peptide text beside a SMILES is read from it. * marks the point of attachment. X3 = CC[C@H](C)[C@@H](C(=O)*)N(C(=O)[C@H](CCCNC(=N)N)NC(=O)CCCCCNC(=O)[C@@H](N)CCCNC(=N)N)C(=O)[C@H](CCCNC(=N)N)NC(=O)CCCCCNC(=O)[C@@H](N)CCCNC(=N)N; Ahx = NCCCCCC(=O)O

How the values were obtained:
[1] = tested on: Escherichia coli; assay: Antibacterial activity against Escherichia coli ATCC 25922 assessed as reduction in microbial growth incubated for 20 hrs; type: functional; conditions: ATCC 25922, 20 h
Summary of the method: (§1)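 Broth microdilution MIC (modified Hancock protocol) in non-binding polystyrene plates. Inoculum ~2 × 10^5 CFU/mL in Mueller-Hinton broth with Mg²⁺ and Ca²⁺ at 4 mg/L each. Compounds dissolved in water, diluted in 0.01% acetic acid/0.2% BSA (final), added as 10× stocks. Covered plates incubated 20 h at 35 °C (± 2 °C) with 220 rpm circular shaking before MIC read.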

[2] = tested on: Escherichia coli; assay: Antibacterial activity against Escherichia coli lacking a functional SbmA assessed as reduction in microbial growth incubated for 20 hrs
Summary of the method: (§2)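 Broth microdilution MIC after a modified Hancock protocol for cationic peptides, in non-binding polystyrene plates. Inoculum ~2 × 10^5 CFU/mL in Mueller-Hinton broth with Mg²⁺ and Ca²⁺ at 4 mg/L each. Compounds dissolved in water, diluted in 0.01% acetic acid, 0.2% BSA (final), added as 10× aliquots. Covered plates incubated 20 h at 35 °C (± 2 °C) with shaking at 220 rpm. MIC read as lowest inhibiting concentration.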

[3] = tested on: Klebsiella pneumoniae; assay: Antibacterial activity against Klebsiella pneumoniae ATCC 13883 assessed as reduction in microbial growth incubated for 20 hrs; type: functional; conditions: ATCC 13883, 20 h; summary of the method: as §2
[4] = tested on: Pseudomonas aeruginosa; assay: Antibacterial activity against Pseudomonas aeruginosa PAO1 assessed as reduction in microbial growth incubated for 20 hrs; type: functional; conditions: PAO1, 20 h; summary of the method: as §2
[5] = tested on: Acinetobacter baumannii; assay: Antibacterial activity against Acinetobacter baumannii ATCC 19606 assessed as reduction in microbial growth incubated for 20 hrs; type: functional; conditions: ATCC 19606 = CIP 70.34 = JCM 6841, 20 h; summary of the method: as §2
[6] = tested on: Staphylococcus aureus; assay: Antibacterial activity against Staphylococcus aureus ATCC 29213 assessed as reduction in microbial growth incubated for 20 hrs; type: functional; conditions: ATCC 29213, 20 h; summary of the method: as §2
[7] = tested on: Escherichia coli; assay: Antibacterial activity against multi-drug resistant Escherichia coli NMI 3548/14 assessed as reduction in microbial growth incubated for 20 hrs; type: functional; summary of the method: as §1
[8] = tested on: Escherichia coli; assay: Antibacterial activity against multi-drug resistant Escherichia coli NMI 3898/15 assessed as reduction in microbial growth incubated for 20 hrs; type: functional; conditions: NMI 3898/15, 20 h; summary of the method: as §1
[9] = tested on: Klebsiella pneumoniae; assay: Antibacterial activity against multi-drug resistant Klebsiella pneumoniae NMI 2697/14 assessed as reduction in microbial growth incubated for 20 hrs; type: functional; summary of the method: as §1
[10] = tested on: Klebsiella pneumoniae; assay: Antibacterial activity against multi-drug resistant Klebsiella pneumoniae NMI 3081/09 assessed as reduction in microbial growth incubated for 20 hrs; type: functional; summary of the method: as §1
[11] = Hemolytic activity against RBC (unknown origin) at 100 uM; type: ADME, cell-based, Erythrocyte; conditions: red blood cells (erythrocytes); read-out: Activity

| Compound | MIC [1] [µg/mL] | MIC [2] [µg/mL] | MIC [3] [µg/mL] | MIC [4] [µg/mL] | MIC [5] [µg/mL] | MIC [6] [µg/mL] | MIC ([7]; NMI 3548/14, 20 h) [µg/mL] | MIC [8] [µg/mL] | MIC ([9]; NMI 2697/14, 20 h) [µg/mL] | MIC ([10]; NMI 3081/09, 20 h) [µg/mL] | hemolysis at 100 µM [11] [%] | MIC [7] [µg/mL] | MIC [9] [µg/mL] | MIC [10] [µg/mL] |
| --- | --- | --- | --- | --- | --- | --- | --- | --- | --- | --- | --- | --- | --- | --- |
| CC[C@H](C)[C@H](NC(=O)[C@@H]1CCCN1C(=O)[C@H](CCCNC(=N)N)NC(=O)[C@@H]1CCCN1C(=O)[C@H](Cc1cnc[nH]1)NC(=O)[C@H](CO)NC(=O)[C@@H](NC(=O)[C@@H]1CCCN1C(=O)[C@H](CCCNC(=N)N)NC(=O)[C@@H]1CCCN1C(=O)[C@H](CO)NC(=O)[C@H](Cc1ccc(O)cc1)NC(=O)[C@@H]1CCCN1C(=O)[C@H](CCCNC(=N)N)NC(=O)[C@@H]1CCCN1C(=O)[C@H](CCCNC(=N)N)NC(=O)CCCCCNC(=O)[C@@H](N)CCCNC(=N)N)[C@@H](C)O)C(=O)N[C@@H](CCCNC(=N)N)C(=O)N[C@H](C(=O)N[C@@H](CS)C(=O)N[C@H](C(=O)N[C@@H](CS)C(=O)N[C@H](C(=O)N[C@H](C(=O)N[C@@H](C)C(=O)N[C@@H](CS)C(=O)N[C@@H](C)C(=O)N[C@@H](CS)C(=O)N[C@H](C(N)=O)[C@@H](C)O)[C@@H](C)O)[C@@H](C)O)[C@@H](C)O)C(C)C (H-R[Ahx]RPRPYSPRPTSHPRPIRVCTCTTACACT-NH2) | > 64 | > 64 | 64 | > 64 | > 64 | > 64 | > 64 | > 64 | > 64 | 8 to 16 | < 1 |  |  |  |
| CCN1CCN(C(=O)N[C@@H](C(=O)N[C@@H]2C(=O)N3[C@@H]2SC(C)(C)[C@@H]3C(=O)O)c2ccccc2)C(=O)C1=O [PIPERACILLIN] |  |  |  |  |  |  | 8 | > 256 | > 256 | > 256 |  |  |  |  |
| CO/N=C(\C(=O)N[C@@H]1C(=O)N2C(C(=O)O)=C(COC(C)=O)CS[C@H]12)c1csc(N)n1 [CEFOTAXIME] |  |  |  |  |  |  | 16 | 16 | > 32 | > 32 |  |  |  |  |
| CC[C@H](C)[C@H](NC(=O)[C@H](CCCCN)NC(=O)[C@H]([C@@H](C)CC)N(C(=O)[C@H](CCCNC(=N)N)NC(=O)CCCCCNC(=O)[C@@H](N)CCCNC(=N)N)C(=O)[C@H](CCCNC(=N)N)NC(=O)CCCCCNC(=O)[C@@H](N)CCCNC(=N)N)C(=O)N[C@@H](CC(C)C)C(=O)N[C@@H](Cc1ccccc1)C(=O)N[C@@H](CCC(N)=O)C(=O)N[C@@H](CC(N)=O)C(=O)N[C@@H](CCCNC(=N)N)C(=O)N[C@@H](CCCNC(=N)N)C(=O)N[C@@H](CCSC)C(=O)N[C@@H](CCCCN)C(=O)N[C@@H](Cc1c[nH]c2ccccc12)C(=O)N[C@@H](CCCCN)C(=O)N[C@@H](CCCCN)C(=O)N[C@@H](CS)C(=O)N[C@H](C(=O)N[C@@H](CS)C(=O)N[C@H](C(=O)N[C@H](C(=O)N[C@@H](C)C(=O)N[C@@H](CS)C(=O)N[C@@H](C)C(=O)N[C@@H](CS)C(=O)N[C@H](C(N)=O)[C@@H](C)O)[C@@H](C)O)[C@@H](C)O)[C@@H](C)O (X3-KILFQNRRMKWKKCTCTTACACT-NH2) | 64 | 64 | > 64 | 32 | 16 to 32 | > 64 | 8 to 16 | 32 | ≥ 64 | 16 | < 1 |  |  |  |
| GENTAMICIN |  |  |  |  |  |  |  |  |  |  |  | 2 | > 64 | 2 |
| O=C(O)c1cn(C2CC2)c2cc(N3CCNCC3)c(F)cc2c1=O [CIPROFLOXACIN] |  |  |  |  |  |  |  | > 32 | 2 | > 32 |  |  |  |  |
| CC[C@H](C)[C@H](NC(=O)[C@H](CCCCN)NC(=O)[C@H]([C@@H](C)CC)N(C(=O)[C@H](CCCNC(=N)N)NC(=O)CCCCCNC(=O)[C@@H](N)CCCNC(=N)N)C(=O)[C@H](CCCNC(=N)N)NC(=O)CCCCCNC(=O)[C@@H](N)CCCNC(=N)N)C(=O)N[C@@H](CC(C)C)C(=O)N[C@@H](Cc1ccccc1)C(=O)N[C@@H](CCC(N)=O)C(=O)N[C@@H](CC(N)=O)C(=O)N[C@@H](CCCNC(=N)N)C(=O)N[C@@H](CCCNC(=N)N)C(=O)N[C@@H](CCSC)C(=O)N[C@@H](CCCCN)C(=O)N[C@@H](Cc1c[nH]c2ccccc12)C(=O)N[C@@H](CCCCN)C(=O)N[C@@H](CCCCN)C(N)=O | 8 | 8 | 64 | 8 | 8 | 32 to 64 | 4 to 8 | 16 | > 64 | > 64 | < 1 |  |  |  |
| C[C@@H](O)[C@H]1C(=O)N2C(C(=O)O)=C(S[C@@H]3CN[C@H](C(=O)N(C)C)C3)[C@H](C)[C@H]12 [MEROPENEM] |  |  |  |  |  |  | 0.5 | 0.125 | 1 | > 32 |  |  |  |  |
| CC[C@@H](C)[C@@H](NC(=O)[C@H]1CCCN1C(=O)[C@@H](CCCNC(=N)N)NC(=O)[C@H]1CCCN1C(=O)[C@@H](Cc1cnc[nH]1)NC(=O)[C@@H](CO)NC(=O)[C@H](NC(=O)[C@H]1CCCN1C(=O)[C@@H](CCCNC(=N)N)NC(=O)[C@H]1CCCN1C(=O)[C@@H](CO)NC(=O)[C@@H](Cc1ccc(O)cc1)NC(=O)[C@H]1CCCN1C(=O)[C@@H](CCCNC(=N)N)NC(=O)[C@H]1CCCN1C(=O)[C@@H](CCCNC(=N)N)NC(=O)CCCCCNC(=O)[C@H](N)CCCNC(=N)N)[C@H](C)O)C(=O)N[C@H](CCCNC(=N)N)C(=O)N[C@@H](C(=O)N[C@H](CSC1CC(=O)N(CCC(=O)NCCOCCOC(=O)N[C@H](CS)C(=O)N[C@@H](C(=O)N[C@H](CS)C(=O)N[C@H](C)C(=O)N[C@@H](C(=O)N[C@H](C)C(=O)N[C@H](CS)C(=O)N[C@@H](C(=O)N[C@H](CS)C(=O)N[C@@H](C(N)=O)[C@H](C)O)[C@H](C)O)[C@H](C)O)[C@H](C)O)C1=O)C(N)=O)C(C)C (some centres not stated) | 32 | 64 | 8 to 16 | > 64 | 64 | > 64 | 32 | 32 to 64 | ≥ 64 | 64 | < 1 |  |  |  |
